# Test results as given in ChEMBL document CHEMBL4052629, “Scutellarin derivatives as apoptosis inducers: Design, synthesis and biological evaluation” (Eur J Med Chem, 2017).
# The source made the active and inactive calls. The rule behind the calls is not given here.
# What was measured:
# PC-3 [1] = assay: Cell cycle arrest in human PC3 cells assessed as accumulation at G2/M phase at 0.31 uM after 72 hrs by propidium iodide staining-based flow cytometric analysis (reference value: 10.19%); assay type: functional
# Method in brief: (§1)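 Concentrations used were 0, 0.3, 0.6 and 1.2 μM in HepG2 and 0, 0.16, 0.31 and 1.25 μM in PC-3, with untreated cells as control, for 72 h. Cells were trypsinized, washed in PBS, fixed in cold ethanol at 4 °C overnight, then incubated 30 min in PBS containing RNase A and propidium iodide. DNA content was read by flow cytometry to give phase distribution.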
# PC-3 [2] = assay: Induction of apoptosis in human PC3 cells assessed as reduction in mitochondrial membrane potential after 48 hrs by JC-1 staining-based flow cytometric analysis; assay type: functional, cell-based
# Method in brief: (§2)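 After overnight culture, PC-3 cells were treated in triplicate with 0, 0.16, 0.31 or 1.25 μM, or vehicle, for 48 h. They were then loaded with JC-1, and the proportion with depolarized mitochondrial membrane potential was counted by flow cytometry.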
# PC-3 [3] = assay: Induction of apoptosis in human PC3 cells assessed as late apoptotic cells at 0.16 uM after 72 hrs by Annexin V-APC/7-AAD or propidium iodide staining-based flow cytometric analysis (reference value: 4.74%); assay type: functional
# PC-3 [4] = assay: Induction of apoptosis in human PC3 cells assessed as reduction in mitochondrial membrane potential at 0.16 uM after 48 hrs by JC-1 staining-based flow cytometric analysis (reference value: 1.86%); assay type: functional; set-up: scale not given: the % may be the effect or the level left; method in brief: as §2
# PC-3 [5] = assay: Induction of apoptosis in human PC3 cells assessed as reduction in adherent cells at 0.16 to 1.25 uM after 48 hrs by Hoechst 33258 staining-based fluorescent microscopic analysis; assay type: functional, cell-based
# Method in brief: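 PC-3 cells grown on sterile cover slips were exposed to 0, 0.16, 0.31 or 1.25 μM, or vehicle, for 48 h. Then fixed with 4% paraformaldehyde for 10 min, washed twice in PBS, stained with Hoechst 33258 for 5 min and washed again. Nuclei imaged at 350 nm excitation and 460 nm emission.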
# PC-3 [6] = assay: Induction of apoptosis in human PC3 cells assessed as early apoptotic cells at 0.16 uM after 72 hrs by Annexin V-APC/7-AAD or propidium iodide staining-based flow cytometric analysis (reference value: 4.09%); assay type: functional
# PC-3 [7] = assay: Cell cycle arrest in human PC3 cells assessed as accumulation at S phase at 1.25 uM after 72 hrs by propidium iodide staining-based flow cytometric analysis (reference value: 36.46%); assay type: functional; method in brief: as §1
# PC-3 [8] = assay: Induction of apoptosis in human PC3 cells assessed as necrotic cells at 1.25 uM after 72 hrs by Annexin V-APC/7-AAD or propidium iodide staining-based flow cytometric analysis (reference value: 2.43%); assay type: functional
# PC-3 [9] = assay: Induction of apoptosis in human PC3 cells assessed as reduction in mitochondrial membrane potential at 1.25 uM after 48 hrs by JC-1 staining-based flow cytometric analysis (reference value: 1.86%); assay type: functional; set-up: scale not given: the % may be the effect or the level left; method in brief: as §2
# L02 [10] = assay: Induction of apoptosis in human LO2 cells assessed as necrotic cells at 1.25 uM after 72 hrs by Annexin V-FITC/7-AAD or propidium iodide staining-based flow cytometric analysis (reference value: 1.99%); assay type: cell-based; details: l02, 72 h
# PC-3 [11] = assay: Cell cycle arrest in human PC3 cells assessed as accumulation at S phase at 0.16 uM after 72 hrs by propidium iodide staining-based flow cytometric analysis (reference value: 36.46%); assay type: functional; method in brief: as §1
# L02 [12] = assay: Induction of apoptosis in human LO2 cells assessed as late apoptotic cells at 50 uM after 72 hrs by Annexin V-FITC/7-AAD or propidium iodide staining-based flow cytometric analysis (reference value: 0.11%); assay type: cell-based; details: l02, 72 h
# HepG2 [13] = assay: Induction of apoptosis in human HepG2 cells assessed as cell shrinkage at 0.3 to 0.6 uM after 48 hrs by Hoechst 33258 staining-based fluorescent microscopic analysis; assay type: functional
# Method in brief: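 HepG2 cells grown on coverslips were treated for 48 h at 0.3, 0.6 or 1.2 μM, then fixed in 4% paraformaldehyde for 10 min. After PBS washes, cells were stained with Hoechst 33258 for 5 min and washed again. Nuclear morphology was examined by fluorescence imaging at 350 nm excitation and 460 nm emission.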
# HepG2 [14] = assay: Cell cycle arrest in human HepG2 cells assessed as accumulation at G1 phase at 1.2 uM after 72 hrs by propidium iodide staining-based flow cytometric analysis (reference value: 34%); assay type: functional; method in brief: as §1
# HepG2 [15] = assay: Induction of apoptosis in human HepG2 cells assessed as reduction in HO-2 expression levels at 2 uM after 24 hrs by membrane-based sandwich immunoassay; assay type: functional, cell-based
# Method in brief: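 HepG2 cells treated at 2 μM for 24 h; protein extracts prepared per the kit protocol. Relative levels of 35 apoptosis-related proteins measured with a human apoptosis antibody array.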
# HepG2 [16] = assay: Induction of apoptosis in human HepG2 cells assessed as early apoptotic cells at 0.3 uM after 72 hrs by Annexin V-APC/7-AAD or propidium iodide staining-based flow cytometric analysis (reference value: 1.87%); assay type: functional
# HepG2 [17] = assay: Cell cycle arrest in human HepG2 cells assessed as accumulation at S phase at 0.6 uM after 72 hrs by propidium iodide staining-based flow cytometric analysis (reference value: 44.6%); assay type: functional; method in brief: as §1
# HepG2 [18] = assay: Induction of apoptosis in human HepG2 cells assessed as viable cells at 0.6 uM after 72 hrs by Annexin V-APC/7-AAD or propidium iodide staining-based flow cytometric analysis (reference value: 90.08%); assay type: functional; details: HepG2, 72 h, read-out: Activity
# HepG2 [19] = assay: Induction of apoptosis in human HepG2 cells assessed as necrotic cells at 0.6 uM after 72 hrs by Annexin V-APC/7-AAD or propidium iodide staining-based flow cytometric analysis (reference value: 1.87%); assay type: functional
# HepG2 [20] = assay: Induction of apoptosis in human HepG2 cells assessed as reduction in adherent cells at 0.3 to 0.6 uM after 48 hrs by Hoechst 33258 staining-based fluorescent microscopic analysis; assay type: functional, cell-based
# Method in brief: (§3)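 HepG2 cells on sterile cover slips in 6-well plates exposed to 0, 0.3, 0.6 or 1.2 μM, or vehicle, for 48 h. Fixed in 4% paraformaldehyde for 10 min, PBS-washed, stained with Hoechst 33258 for 5 min. Nuclear morphology and adherent cell number viewed at 350 nm excitation / 460 nm emission. Non-treated cells served as control.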
# L02 [21] = assay: Induction of apoptosis in human LO2 cells assessed as necrotic cells at 1.2 uM after 72 hrs by Annexin V-FITC/7-AAD or propidium iodide staining-based flow cytometric analysis (reference value: 1.99%); assay type: cell-based; details: l02, 72 h
# HepG2 [22] = assay: Induction of apoptosis in human HepG2 cells assessed as rupture of cell membrane at 1.2 uM after 48 hrs by Hoechst 33258 staining-based fluorescent microscopic analysis; assay type: functional; method in brief: as §3
# HepG2 [23] = assay: Induction of apoptosis in human HepG2 cells assessed as reduction in mitochondrial membrane potential at 1.2 uM after 48 hrs by JC-1 staining-based flow cytometric analysis (reference value: 1.6%); assay type: functional; set-up: scale not given: the % may be the effect or the level left
# Method in brief: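 HepG2 cells cultured overnight, then incubated in triplicate with 0, 0.3, 0.6 or 1.2 μM, or vehicle, for 48 h. Stained with the cationic dye JC-1. Flow cytometry gave the percentage of cells with healthy versus collapsed mitochondrial membrane potential.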
# HepG2 [24] = assay: Induction of apoptosis in human HepG2 cells assessed as necrotic cells at 0.3 uM after 72 hrs by Annexin V-APC/7-AAD or propidium iodide staining-based flow cytometric analysis (reference value: 1.87%); assay type: functional
smiles,measurement,setting,value
COc1ccc(-c2cc(=O)c3c(O)c(OC)c(O[C@@H]4O[C@H](C(=O)NCCOc5no[n+]([O-])c5S(=O)(=O)c5ccccc5)[C@@H](O)[C@H](O)[C@H]4O)cc3o2)cc1,Activity,PC-3 [1],13.48%
same,Activity,PC-3 [2],Dose-dependent effect
same,Activity,PC-3 [3],12.75%
same,Activity,PC-3 [4],17.9%
same,Activity,PC-3 [5],Active
same,Activity,PC-3 [6],3.71%
same,Activity,PC-3 [7],50.41%
same,Activity,PC-3 [8],5.21%
same,Activity,PC-3 [9],61.01%
same,Activity,L02 [10],1.32%
same,Activity,PC-3 [11],38.34%
O=C(NCCCOc1no[n+]([O-])c1S(=O)(=O)c1ccccc1)[C@H]1O[C@@H](Oc2cc3oc(-c4ccc(OCc5ccccc5)cc4)cc(=O)c3c(O)c2OCc2ccccc2)[C@H](O)[C@@H](O)[C@@H]1O,Activity,L02 [12],9.83%
same,Activity,HepG2 [13],Active
same,Activity,HepG2 [14],27.12%
same,Activity,HepG2 [15],Active
same,Activity,HepG2 [16],3.04%
same,Activity,HepG2 [17],50.45%
same,viability at 0.6 µM,HepG2 [18],64.6%
same,Activity,HepG2 [19],2.31%
same,Activity,HepG2 [20],Active
same,Activity,L02 [21],1.53%
same,Activity,HepG2 [22],Active
same,Activity,HepG2 [23],58.47%
same,Activity,HepG2 [24],3.85%
